Assay outcomes from PubChem BioAssay.
RGS4 pot = potentiators or activators of RGS4. HEK293 M3R/inducible RGS4, carbachol calcium flux Fluo4; active compounds read low. B-score at 10 µM. 310,000 tested, 0.92% active. AID 463111;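 active = B-score of the integrated calcium signal more than 4 SD below the library mean, with starting fluorescence not abnormally high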;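 note: negative B-score means reduced calcium response which marks RGS4 activation or potentiation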
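Test system: HEK293 cells with stable M3R and inducible RGS4; also added: carbachol at ECmax as muscarinic agonist stimulus; schedule: dye loading 30 min 37 °C, buffer rest 30 min RT; technique: kinetic calcium fluorescence imaging with Fluo4-AM dye, 2 µM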
RGS4 inh = inhibitors of human RGS4; P49798; HEK293 M3R/RGS4 inducible, Fluo-4 calcium flux; active compounds read high; triggered by carbachol at its EC20; B-score at 10 µM; 310,000 tested, 0.45% active;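 active = B-score, a plate-corrected calcium signal, over three deviations above library mean, with baseline fluorescence within five deviations of library mean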;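 note: RGS4 expression induced by doxycycline in cells with stable M3 receptor; B-score is computed from the integrated fluorescence ratio over baseline after carbachol; higher B-score means a larger calcium signal and so more RGS4 inhibition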
Target sequence (P49798 whole entry, looked up): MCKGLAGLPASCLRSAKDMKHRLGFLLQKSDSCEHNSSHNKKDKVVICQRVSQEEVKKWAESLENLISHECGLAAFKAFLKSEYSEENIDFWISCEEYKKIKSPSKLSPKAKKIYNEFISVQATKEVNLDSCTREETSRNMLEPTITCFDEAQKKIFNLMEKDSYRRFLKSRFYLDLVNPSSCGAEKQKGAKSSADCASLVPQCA
MrgX1 antagonist = antagonists of human MrgX1 receptor; 310,000 tested, 1.3% active; B-score at 10 µM; Q96LB2; AID 588676; MRGX1-HEK293 calcium flux, Fluo-4, BAM8-22 antagonism; active compounds read low;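 active = calcium-response B-score plate-corrected more than 3 library SD below zero, starting fluorescence within 5 deviations, no agonist response on first addition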;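 note: peak minus trough fluorescence over baseline after final BAM8-22 challenge near maximal dose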
Target sequence (Q96LB2 whole entry, looked up): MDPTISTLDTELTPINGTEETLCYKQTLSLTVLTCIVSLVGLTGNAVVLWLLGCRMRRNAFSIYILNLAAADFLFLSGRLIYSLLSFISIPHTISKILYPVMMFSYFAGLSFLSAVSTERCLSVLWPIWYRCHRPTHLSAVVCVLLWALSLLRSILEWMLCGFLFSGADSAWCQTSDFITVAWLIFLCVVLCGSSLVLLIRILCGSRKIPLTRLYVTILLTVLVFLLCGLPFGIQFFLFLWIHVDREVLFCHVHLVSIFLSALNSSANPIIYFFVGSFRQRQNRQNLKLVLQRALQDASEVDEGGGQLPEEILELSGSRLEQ
MrgX1 allo act = allosterically activates human MrgX1 receptor signaling; MrgX1-HEK293, Fluo-4 calcium flux, FDSS; active compounds read high; B-score at 10 µM; 310,000 tested, 0.63% active;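 active = plate-corrected calcium response at least 3 library SD above typical, normal starting fluorescence, not activating the receptor alone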;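 note: compound read alongside a low EC10 to EC30 dose of BAM8-22 agonist; peak minus trough fluorescence over baseline measured at the second addition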
MrgX1 ag = human MrgX1 receptor agonism, primary screen; Q96LB2; MrgX1-HEK293 cells, Fluo-4 calcium fluorescence, agonist mode; active compounds read high; B-score at 10 µM; 310,000 tested, 0.44% active; AID 588627;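 active = calcium response B-score plate-corrected fluorescence ratio at least 3 library SD, with starting fluorescence B-score inside 5 SD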
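times = overnight plating, then 30 min 37 °C plus 30 min room-temperature dye loading | assay system = stable human MrgX1 HEK293 cell line | input = fifteen thousand cells per well | signal = kinetic calcium dye fluorescence, Fluo-4 NW | dosing = compound delivered in addition one of three | read-out = B-scored fluorescence response ratio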
Numbers stand for hits; 0 = inactive; - = no result shown. Sampled rows, rich in hits. Any-hit rate of the full collection: about 3.5%.

SMILES	RGS4 pot	RGS4 inh	MrgX1 antagonist	MrgX1 allo act	MrgX1 ag
Cc1ccc(/C([O-])=C(/C(=S)NCc2ccco2)[n+]2ccccc2)cc1	0	4.7	0	0	0
Cc1ccc(SCc2nc3ncccn3c2Br)cc1	-7.6	0	0	0	0
C[n+]1ccccc1/C=C/c1ccc([N+](=O)[O-])cc1	0	0	0	0	0
CCC(=O)c1cc(F)c(N2CCN(S(=O)(=O)c3ccc(C)cc3)CC2)cc1C	0	0	0	0	0
Fc1ccc(C2c3[nH]c4ccccc4c3CCN2CCCn2cccn2)cc1 (centres undefined)	0	0	0	0	0
CN(C)CCCNC(=O)N1c2ccccc2C=Cc2ccccc21	-7.2	0	0	0	0
Cn1nc(-c2ccc(Cl)cc2)nc2c(=O)n(C)c(=O)nc1-2	0	0	-4.6	0	0
COc1ccc(CCNC(=O)c2ccc3ccccc3n2)cc1	0	0	0	0	0
Brc1ccccc1/C=N/Nc1ccc2ccccc2n1	0	0	0	11	0
Brc1cccc(-c2nc3cccnc3nc2-c2cccc(Br)c2)c1	-7	0	0	0	0
Cc1c(N=Cc2c(O)n(C)c(=O)c3ccccc23)c(=O)n(-c2ccccc2)n1C	-7.2	0	0	0	0
COc1ccccc1/C=C/C(=O)N1CCOCC1	-7.78	0	0	0	0
CCc1nnc(NS(=O)(=O)c2ccc(NC(=S)NC(=O)/C=C/c3ccccc3)cc2)s1	0	0	0	0	0
CSc1ncccc1C(=O)OCC(=O)NC(C)C	0	0	0	0	0
COc1ccc(OC)c(/C=C2\Oc3cc(OCC(=O)N4CC(O)C[C@H]4C(=O)O)ccc3C2=O)c1 (some centres undefined)	0	0	0	14	0
O=C(O)/C=C/c1cn(-c2ccccc2)nc1-c1ccc(-c2ccc([N+](=O)[O-])cc2)o1	0	0	-4.6	0	0
O=[N+]([O-])c1ccc(CSc2nnc(SCc3ccc(Cl)cc3)s2)cc1	0	0	0	0	0
COCCn1c(C)cc(C(=O)COC(=O)c2ccc(Cl)c(S(N)(=O)=O)c2)c1C	0	0	0	0	0
CN(Cc1ccccc1)C(=O)Cn1c(=O)c2cccn2c2cccnc21	0	0	0	0	0
Cc1cc(C)c(S(=O)(=O)Cc2ccccc2)c(Cl)n1	0	0	0	0	0
O=C1/C(=C/C=C/c2ccco2)SC(=S)N1c1ccc(O)cc1	0	0	0	16	0
O=C(CC(C(=O)O)c1ccc(Cl)cc1)c1ccc(Cl)c(Cl)c1 (centres undefined)	0	0	0	0	0
Cc1cccc(NC(=O)COC(=O)c2cccc3c2C(=O)c2ccccc2C3=O)c1C	-7.2	0	0	0	0
COc1ccc(Cl)cc1NC(=S)NNC(=O)c1cccs1	0	0	0	0	0
O=C(C1=C(O)C(=O)N(CCN2CCOCC2)C1c1ccc([N+](=O)[O-])cc1)c1cccs1 (centres undefined)	0	0	0	0	0
SMILES	RGS4 pot	RGS4 inh	MrgX1 antagonist	MrgX1 allo act	MrgX1 ag
COc1cccc(NC(=O)C2CCC(CNS(=O)(=O)c3ccc4c(c3)CC(C)N4C(C)=O)CC2)c1 (centres undefined)	0	0	0	0	0
CCN1CCN(CCNC(=O)c2ccc(/C=C3/Sc4ccccc4N(Cc4cccc(Cl)c4)C3=O)cc2)CC1	-9.9	0	0	0	0
Cc1ccc(S(=O)(=O)NCCC(=O)Nc2cc(S(=O)(=O)N(C)C)ccc2C)cc1C	0	0	0	0	0
COc1ccccc1C(CNC(=O)c1cccc(S(=O)(=O)Nc2ccc(C)cc2)c1)N1CCCC1 (centres undefined)	0	0	0	0	0
Cc1ccsc1C(C(=O)NC1CCCCC1)N(C(=O)c1csnn1)C1CC1 (centres undefined)	0	0	0	0	0
Cc1nnsc1C(=O)NC1CCCCC1	0	0	0	0	0
CN(C)CCCN1C(=O)C(O)=C(C(=O)c2cccs2)C1c1cccc([N+](=O)[O-])c1 (centres undefined)	0	0	0	6.6	0
O=C(Nc1ccc([N+](=O)[O-])cc1)Nc1ccon1	0	0	-4.6	0	0
Cc1ccc(S(=O)(=O)O/N=C2\CCCc3ccccc32)cc1	0	0	0	0	0
Cc1ccc(C(=O)Nn2c(O)c(C=C3N=c4ccccc4=N3)sc2=S)cc1	0	0	0	0	0
C#CCOCCOCCOCCNc1nc(N2CCN(C(=O)CCCCCCCCCCNC(=O)Cn3cc(CCCCCN)nn3)CC2)nc(N2CCN(C(=O)CCCCCCCCCCNC(=O)[C@H]([C@@H](C)CC)n3cc(CCCCN=C(N)N)nn3)CC2)n1	-	-	0	0	116
Cc1nccn1CCOc1ccc(Cl)cc1	0	0	0	0	0
Cc1cnc(CN(C)C(=O)c2ccc3oc(Cc4ccc(Cl)cc4)nc3c2)[nH]1	-7.18	0	0	0	0
O=C(O)c1ccccc1C(=O)c1ccc(Sc2ccc(Cl)cc2)c([N+](=O)[O-])c1	0	0	0	0	38
O=c1ccc2cc3c([nH]c4ccc(Br)cc43)oc-2c1O	0	0	0	11.2	0
CCN(CC)C(=O)CSC(Nc1ccc(F)cc1)=C(C#N)C#N	0	0	0	0	44
c1ccc(C(c2ccccc2)N2CCN(c3nc4ccccc4n4cnnc34)CC2)cc1	-7.25	0	0	0	0
Cc1cc(C)nc(/N=C(\N)Nc2ccc(F)c([N+](=O)[O-])c2)n1	0	0	0	0	37.8
CCOC(=O)c1c(CSc2ccc(CC)cc2)oc2ccc(O)c(CN(C)C)c12	0	0	-5.91	0	0
C=CCn1c(C)cc(C(=O)CSc2nc3ccccc3c(=O)[nH]2)c1C	-	-	0	0	0
CCN1C(=O)CS/C1=C(\C#N)S(=O)(=O)c1ccccc1	0	0	0	0	41
Cc1ccc(-n2cccc2/C=C2/C(=N)N3C(=NC2=O)SN=C3S(C)(=O)=O)cc1Cl	-	-	0	0	0
CC1CC(C)CN(C(=O)c2ccc(S(=O)(=O)N3CCCC3)cc2)C1 (centres undefined)	0	0	0	0	0
COC(=O)c1c(NC(=O)c2ccccc2F)sc(C(=O)N2CCOCC2)c1C	0	0	0	0	0
COc1cc(C(c2c(O)nc(SC)[nH]c2=O)c2c(O)nc(SC)[nH]c2=O)cc(OC)c1OC	0	0	-4.68	0	0
O=C(/C=C/c1cccc(F)c1)Nc1nccs1	0	0	-6.3	0	0
COCCCNc1nc2nonc2nc1N1CCC(C(C)N2CCOCC2)CC1 (centres undefined)	0	0	0	0	0
CC(C)c1nn2c(=O)cc(O)nc2s1	0	0	0	0	0
COc1ccc2c(c1)C(c1ccc(C)o1)=NNC(c1ccccc1)=N2	0	0	-8.4	0	0
